Experimental data: ChEMBL document CHEMBL3393048, “Discovery of potent cytotoxic ortho-aryl chalcones as new scaffold targeting tubulin and mitosis with affinity-based fluorescence” (J Med Chem, 2014)
pIC50: −log10 of the molar value. Calls of active or inactive are those of the source. The rule behind the calls is not given here.

Tests used:
SW480 = test: Antiproliferative activity against human SW480 cells after 48 hrs by SRB method; assay type: functional, cell-based; conditions: SW480, 48 h
In short: (§1)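 SRB assay. Cells in DMEM high glucose with 10% FBS were seeded at 5000/well and grown 24 h; a day-0 plate was fixed at that point. Compounds were added in triplicate for 48 h. IC50 came from nonlinear regression of dose–response curves from at least two independent experiments.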

A549 [1] = test: Drug resistance index, ratio of IC50 for cis-platinum-resistant human A549 cells to IC50 for human A549 cells; assay type: functional
In short: (§2)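 Drug resistance index = IC50 in the resistant line / IC50 in its parental line. […] Pairs: A549/CDDP vs A549, MCF-7/DOX vs MCF-7, A2780/TAX vs A2780, HCT-8/VCT vs HCT-8.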

[2] = Drug resistance index, ratio of IC50 for vincristine-resistant human HCT8 cells to IC50 for human HCT8 cells; assay type: functional, HCT-8; in short: as §2
HepG2 = test: Antiproliferative activity against human HepG2 cells after 48 hrs by SRB method; assay type: functional, cell-based; conditions: HepG2, 48 h; in short: as §1
MCF7 [3] = test: Antiproliferative activity against human MCF7 cells after 48 hrs by SRB method; assay type: functional, cell-based; conditions: MCF7, 48 h; in short: as §1
MCF7 [4] = test: Antiproliferative activity against doxorubicin-resistant human MCF7 cells after 48 hrs by SRB method; assay type: functional, cell-based; conditions: MCF7, 48 h; in short: as §1
A549 [5] = test: Antiproliferative activity against human A549 cells after 48 hrs by SRB method; assay type: functional, cell-based; conditions: A549, 48 h
In short: as §1, with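 “h. Cells were fixed with TCA at 4 °C for 1 h, stained with 0.4% SRB, and the dye was solubilized in 10 mM Tris pH 10.4. OD was read at 515 nm with day-0 OD subtracted.” for “h.”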

Tubulin = test: Inhibition of tubulin polymerization (unknown origin) by DAPI staining-based fluorescence microscopy; assay type: protein-complex assay, Homo sapiens
In short: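 Purified tubulin (99% pure; 20 μM as supplied) mixed with compound in general tubulin buffer (80 mM PIPES pH 6.9, 2.0 mM MgCl₂, 0.5 mM EGTA) with 1 mM GTP, 20% glycerol and DAPI reporter. Polymerization tracked kinetically at 37 °C as fluorescence rise (ex 360, em 450 nm). Duplicate wells per concentration. IC50 from at least two independent experiments.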

A549 [6] = test: Cell cycle arrest in human A549 cells assessed as accumulation at G2/M phase at 62.5 nM after 24 hrs by Hoechst 33342 staining-based ArrayScanVTI analysis; assay type: functional
In short: (§3)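 A549 cells were seeded at 5000/well, cultured overnight, then treated 24 h over a 7.81–250 concentration series. Cells were fixed in prewarmed paraformaldehyde 10 min, permeabilized with Triton X-100, and nuclei stained with Hoechst 33342. Imaging was by ArrayScan VTI high-content analysis. Phase percentage = cells within a gated fluorescence intensity / total cells counted.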

MCF7 [7] = test: Drug resistance index, ratio of IC50 for doxorubicin-resistant human MCF7 cells to IC50 for human MCF7 cells; assay type: functional; in short: as §2
A549 [8] = test: Antiproliferative activity against cis-platinum-resistant human A549 cells after 48 hrs by SRB method; assay type: functional, cell-based; conditions: A549, 48 h
In short: as §1, with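 “h. Cells were fixed with TCA at 4 °C for 1 h, stained with 0.4% SRB, and the dye was solubilized in 10 mM Tris pH 10.4. OD was read at 515 nm with day-0 OD subtracted.” for “h.”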

A2780 [9] = test: Antiproliferative activity against taxol-resistant human A2780 cells after 48 hrs by SRB method; assay type: functional, cell-based; conditions: A2780, 48 h; in short: as §1
A2780 [10] = test: Drug resistance index, ratio of IC50 for taxol-resistant human A2780 cells to IC50 for human A2780 cells; assay type: functional; in short: as §2
[11] = Antiproliferative activity against human CNE2 cells after 48 hrs by SRB method; assay type: functional, cell-based; conditions: CNE-2, 48 h; in short: as §1
A2780 [12] = test: Antiproliferative activity against human A2780 cells after 48 hrs by SRB method; assay type: functional, cell-based; conditions: A2780, 48 h; in short: as §1
[13] = Antiproliferative activity against vincristine-resistant human HCT8 cells after 48 hrs by SRB method; assay type: functional, cell-based; conditions: HCT-8, 48 h
In short: as §1, with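 “h. Cells were fixed with TCA at 4 °C for 1 h, stained with 0.4% SRB, and the dye was solubilized in 10 mM Tris pH 10.4. OD was read at 515 nm with day-0 OD subtracted.” for “h.”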

A549 [14] = test: Cell cycle arrest in human A549 cells assessed as accumulation at G2/M phase at 7.81 to 250 nM after 24 hrs by Hoechst 33342 staining-based ArrayScanVTI analysis; assay type: functional; in short: as §3
[15] = Antiproliferative activity against human HCT8 cells after 48 hrs by SRB method; assay type: functional, cell-based; conditions: HCT-8, 48 h; in short: as §1
Tubulin (Homo sapiens) [16] = target: T1, Tubulin (Homo sapiens) (UniProt P68371+Q9H4B7+P0DPH7+P68366+Q13509+Q71U36+P04350+Q3ZCM7+P07437+P68363+Q9BQE3+Q6PEY2+Q13885+Q9BVA1+Q9BUF5); test: Inhibition of tubulin polymerization (unknown origin) at 5 uM by DAPI staining-based fluorescence microscopy; assay type: protein-complex assay
A549 [17] = test: Antimitotic activity in human A549 cells assessed as disorganized mitosis at 31 nM incubated for 24 hrs followed by cold treatment for 1 hr measured after 15 mins warm up by DAPI staining-based immunofluorescence microscopy; assay type: functional, cell-based
In short: (§4)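 A549 cells, 6 × 10⁴ per confocal dish, grown 24 h, then exposed 24 h (vehicle 0.5% DMSO, 37 °C). Dishes were held on ice 1 h to depolymerize microtubules, then rewarmed at 37 °C for 0, 5, 10 or 15 min. Cells were fixed in prewarmed paraformaldehyde 15 min and permeabilized with Triton X-100. […] Imaged by confocal microscopy.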

A549 [18] = test: Antitumor activity against human A549 cells xenografted in BALB/c nude mouse assessed as reduction in tumor volume at 2 mg/kg, ip administered every other day for 2 weeks (reference value: 1806.9 mm'3); assay type: functional; conditions: route intraperitoneal
Tubulin (Homo sapiens) [19] = target: T1, Tubulin (Homo sapiens); test: Displacement of (E)-3-(4-(Dimethylamino)phenyl)-1-(4'-fluoro[1,1'-biphenyl]-2-yl)prop-2-en-1-one from tubulin (unknown origin) at 2 uM by fluorescence assay; assay type: protein-complex assay
In short: (§5)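 Competition assay. Tubulin (4 μM) and probe (8 μM) in general tubulin buffer at 37 °C were incubated until fluorescence plateaued (about 30 min; excitation 430, emission 510 nm). Competitors were then added at 0–80 μM and kinetics recorded at 37 °C. The stable F/F0 ratio was plotted against competitor concentration and fitted.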

A549 [20] = test: Antimitotic activity in human A549 cells assessed as multipolarization of spindle at 31 nM incubated for 24 hrs followed by cold treatment for 1 hr measured after 15 mins warm up by DAPI staining-based immunofluorescence microscopy; assay type: functional, cell-based; in short: as §4
Tubulin (Homo sapiens) [21] = target: T1, Tubulin (Homo sapiens); test: Binding affinity to tubulin (unknown origin) after 30 mins by fluorescence assay; assay type: protein-complex assay
In short: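 Intrinsic fluorescence on tubulin binding. Compounds were mixed with tubulin (4 μM or 8 μM) in general tubulin buffer and incubated 30 min. Readings were excitation 430/emission 510 nm or excitation 365/emission 465 nm, with kinetic reads from mixing. ΔF = stable emission minus tubulin-only fluorescence. Optimal wavelengths were set by wavelength scanning.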

A549 [22] = test: Cell cycle arrest in human A549 cells assessed as accumulation at G2/M phase at 31.25 nM after 24 hrs by Hoechst 33342 staining-based ArrayScanVTI analysis; assay type: functional
A549 [23] = test: Antimitotic activity in human A549 cells assessed as inhibition of microtubule reassembly in interphase cells at 31 nM incubated for 24 hrs followed by cold treatment for 1 hr measured after 15 mins warm up by DAPI staining-based immunofluorescence microscopy; assay type: functional, cell-based; in short: as §4
A549 [24] = test: Induction of microtubule disruption in human A549 cells assessed as multinucleation at 31 nM after 24 hrs by DAPI staining-based immunofluorescence microscopy; assay type: cell-based
A549 [25] = test: Induction of microtubule disruption in human A549 cells assessed as multipolarization of spindle at 31 nM after 24 hrs by DAPI staining-based immunofluorescence microscopy; assay type: cell-based
A549 [26] = test: Induction of microtubule disruption in human A549 cells assessed as massive and dotted microtubule disorder formation at 31 nM after 24 hrs by DAPI staining-based immunofluorescence microscopy; assay type: cell-based
A549 [27] = test: Antimitotic activity in human A549 cells assessed as inhibition of microtubule reassembly in mitotic cells at 31 nM incubated for 24 hrs followed by cold treatment for 1 hr measured after 15 mins warm up by DAPI staining-based immunofluorescence microscopy; assay type: functional, cell-based; in short: as §4
A549 [28] = test: Antimitotic activity in human A549 cells assessed as multinucleation at 31 nM incubated for 24 hrs followed by cold treatment for 1 hr measured after 15 mins warm up by DAPI staining-based immunofluorescence microscopy; assay type: functional, cell-based; in short: as §4
A549 [29] = test: Antitumor activity against human A549 cells xenografted in BALB/c nude mouse assessed as reduction in tumor weight at 2 mg/kg, ip administered every other day for 2 weeks (reference value: 1.446 gm); assay type: functional; conditions: route intraperitoneal
Tubulin (Homo sapiens) [30] = target: T1, Tubulin (Homo sapiens); test: Binding affinity to tubulin (unknown origin) by fluorescence assay in presence of DTNB; assay type: protein-complex assay
Mus musculus = test: Toxicity in BALB/c nude mouse xenografted with human A549 cells assessed as body weight at 2 mg/kg, ip administered every other day for 2 weeks; assay type: organism-based; set-up: dose 2 mg/kg, route intraperitoneal; conditions: in vivo, 336 h
In short: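 Female BALB/c nude mice, 5 weeks old, given 1 × 10⁷ A549 cells subcutaneously in the right flank. At about 100 mm³ tumor volume, randomized into groups of eight. Dosed ip at 2 mg/kg every other day for 2 weeks. Controls received normal saline with 0.5% DMSO and 5% Kolliphor HS 15. Body weight monitored throughout.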

Tubulin (Homo sapiens) [31] = target: T1, Tubulin (Homo sapiens); test: Displacement of (E)-3-(4-(Dimethylamino)phenyl)-1-(4'-fluoro[1,1'-biphenyl]-2-yl)prop-2-en-1-one from tubulin (unknown origin) by fluorescence assay; assay type: protein-complex assay; in short: as §5

| pIC50 (SW480) | pIC50 (HepG2) | pIC50 (MCF7 [3]) | pIC50 (MCF7 [4]) | pIC50 (A549 [5]) | pIC50 (Tubulin) | pIC50 (A549 [8]) | pIC50 (A2780 [9]) | pIC50 (A2780 [12]) | SMILES | Ratio IC50 (A549 [1]) | Ratio IC50 [2] | Ratio IC50 (MCF7 [7]) | Ratio IC50 (A2780 [10]) | pIC50 [11] | pIC50 [13] | Activity (A549 [14]) | pIC50 [15] | other results |
| --- | --- | --- | --- | --- | --- | --- | --- | --- | --- | --- | --- | --- | --- | --- | --- | --- | --- | --- |
| 7.24 | 7.64 | 6.72 | 8.15 | 7.19 | 5.89 | 6.37 | 6.30 | 7.57 | COc1ccc(/C=C/C(=O)c2ccccc2-c2ccc(F)cc2)cc1O | 10 | 11 | 0.04 | 18 | 7.06 | 6.38 | Active | 7.42 | Activity (A549 [6]): Active |
| 5.18 | 5.55 | 5.40 |  | 5.12 |  |  |  |  | COc1cc(/C=C/C(=O)c2ccccc2-c2ccc(F)cc2)ccc1O |  |  |  |  | 5.60 |  |  |  | inhibition (Tubulin (Homo sapiens) [16]): inactive |
| 8.00 | 8.10 | 7.19 | 8.70 | 7.96 | 6.31 | 6.74 | 6.64 | 7.89 | COc1ccc(/C=C/C(=O)c2ccccc2-c2cccc(F)c2)cc1O | 16 | 3.6 | 0.03 | 18 | 7.77 | 7.24 | Active | 7.80 | Activity (A549 [17]): Active; Activity (A549 [18]): 965.6 mm3; Activity (Tubulin (Homo sapiens) [19]): Active; Activity (A549 [20]): Active; Activity (Tubulin (Homo sapiens) [21]): Dose-dependent effect; Activity (A549 [22]): Active; inhibition (A549 [23]): Active; Activity (A549 [24]): Active; Activity (A549 [25]): Active; Activity (A549 [26]): Active; inhibition (A549 [27]): Active; Activity (A549 [28]): Active; Activity (A549 [29]): 0.641 g; Activity (Tubulin (Homo sapiens) [30]): inactive; Activity (Mus musculus): Non-toxic |
|  |  |  | 5.37 |  |  | 7.25 | 6.03 |  | CC[C@]1(O)C[C@H]2CN(CCc3c([nH]c4ccccc34)[C@@](C(=O)OC)(c3cc4c(cc3OC)N(C=O)[C@H]3[C@@](O)(C(=O)OC)[C@H](OC(C)=O)[C@]5(CC)C=CCN6CC[C@]43[C@@H]65)C2)C1 [VINCRISTINE] | 4.7 |  | 1063 |  |  | 5.72 |  |  | Activity (Tubulin (Homo sapiens) [31]): inactive |
